Data from ChEMBL document CHEMBL4196177, “Synthesis, Evaluation, and Structure-Activity Relationship Study of Lanosterol Derivatives To Reverse Mutant-Crystallin-Induced Protein Aggregation” (J Med Chem, 2018).
Calls of active or inactive are those of the source.

How the values were obtained:
Assay type in all cases: cell-based
[1] = test system: T1, Beta-crystallin B2 (Homo sapiens), P43320 [V187E]; test: Inhibition of beta-crystallin B2 V187E mutant (unknown origin)-induced intracellular protein aggregation expressed in human HeLa cells at 4 uM incubated for 6 to 8 hrs by fluorescence microscopy relative to untreated control
T1 sequence (whole entry): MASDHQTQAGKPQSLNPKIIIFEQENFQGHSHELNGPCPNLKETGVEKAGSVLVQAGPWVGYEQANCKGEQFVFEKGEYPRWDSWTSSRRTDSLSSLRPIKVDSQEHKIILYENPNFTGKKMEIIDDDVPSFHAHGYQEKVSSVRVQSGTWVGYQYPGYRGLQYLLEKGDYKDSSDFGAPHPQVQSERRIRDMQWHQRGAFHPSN

[2] = test system: T1, Beta-crystallin B2 (Homo sapiens), P43320 [V187E]; test: Inhibition of beta-crystallin B2 V187E mutant (unknown origin)-induced intracellular protein aggregation expressed in human HLE-B3 cells at 0.4 uM incubated for 6 to 8 hrs by fluorescence microscopy relative to untreated control
[3] = test system: T1, Beta-crystallin B2 (Homo sapiens), P43320 [V187E]; test: Inhibition of beta-crystallin B2 V187E mutant (unknown origin)-induced intracellular protein aggregation expressed in human HeLa cells at 0.4 uM incubated for 6 to 8 hrs by fluorescence microscopy relative to untreated control
[4] = test system: T2, Gamma-crystallin D (Homo sapiens), P07320 [W43R]; test: Inhibition of gamma-crystallin D W43R mutant (unknown origin)-induced intracellular protein aggregation expressed in human HLE-B3 cells at […] incubated for 6 to 8 hrs by fluorescence microscopy relative to untreated control
T2 sequence (whole entry): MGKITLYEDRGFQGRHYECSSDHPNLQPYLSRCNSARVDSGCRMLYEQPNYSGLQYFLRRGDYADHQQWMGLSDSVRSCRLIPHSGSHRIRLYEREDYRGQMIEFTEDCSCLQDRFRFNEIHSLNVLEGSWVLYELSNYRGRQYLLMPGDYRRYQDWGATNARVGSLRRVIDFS

[5] = test system: T2, Gamma-crystallin D (Homo sapiens), P07320 [W43R]; test: Inhibition of gamma-crystallin D W43R mutant (unknown origin)-induced intracellular protein aggregation expressed in human HeLa cells at 4 uM incubated for 6 to 8 hrs by fluorescence microscopy relative to untreated control
[6] = test system: T3, Alpha-crystallin A chain (Homo sapiens), P02489 [Y118D]; test: Inhibition of alpha-crystallin A Y118D mutant (unknown origin)-induced intracellular protein aggregation expressed in human HeLa cells at 4 uM incubated for 6 to 8 hrs by fluorescence microscopy relative to untreated control
T3 sequence (whole entry): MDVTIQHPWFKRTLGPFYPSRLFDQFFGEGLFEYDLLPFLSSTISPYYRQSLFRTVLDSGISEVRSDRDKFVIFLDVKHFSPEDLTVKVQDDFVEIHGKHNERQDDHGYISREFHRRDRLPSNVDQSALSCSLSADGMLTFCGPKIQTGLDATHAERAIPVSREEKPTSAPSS

[7] = test system: T4, Gamma-crystallin C (Homo sapiens), P07315 [G129C]; test: Inhibition of gamma-crystallin C G129C mutant (unknown origin)-induced intracellular protein aggregation expressed in human HeLa cells at 4 uM incubated for 6 to 8 hrs by fluorescence microscopy relative to untreated control
T4 sequence (whole entry): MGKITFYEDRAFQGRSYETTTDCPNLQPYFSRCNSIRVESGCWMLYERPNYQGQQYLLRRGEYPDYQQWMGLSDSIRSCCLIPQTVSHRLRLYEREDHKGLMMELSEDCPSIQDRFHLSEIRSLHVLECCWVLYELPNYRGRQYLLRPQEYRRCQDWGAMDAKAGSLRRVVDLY

[8] = test system: T1, Beta-crystallin B2 (Homo sapiens), P43320 [V187E]; test: Inhibition of beta-crystallin B2 V187E mutant (unknown origin)-induced intracellular protein aggregation expressed in human HLE-B3 cells at 4 uM incubated for 6 to 8 hrs by fluorescence microscopy relative to untreated control
[9] = test system: T3, Alpha-crystallin A chain (Homo sapiens), P02489 [Y118D]; test: Inhibition of alpha-crystallin A Y118D mutant (unknown origin)-induced intracellular protein aggregation expressed in human HLE-B3 cells at 4 uM incubated for 6 to 8 hrs by fluorescence microscopy relative to untreated control
[10] = test system: T2, Gamma-crystallin D (Homo sapiens), P07320 [W43R]; test: Inhibition of gamma-crystallin D W43R mutant (unknown origin)-induced intracellular protein aggregation expressed in human HeLa cells at 0.4 uM incubated for 6 to 8 hrs by fluorescence microscopy relative to untreated control
[11] = test system: T3, Alpha-crystallin A chain (Homo sapiens), P02489 [Y118D]; test: Inhibition of alpha-crystallin A Y118D mutant (unknown origin)-induced intracellular protein aggregation expressed in human HeLa cells at 0.4 uM incubated for 6 to 8 hrs by fluorescence microscopy relative to untreated control
[12] = test system: T3, Alpha-crystallin A chain (Homo sapiens), P02489 [Y118D]; test: Inhibition of alpha-crystallin A Y118D mutant (unknown origin)-induced intracellular protein aggregation expressed in human HLE-B3 cells at 0.4 uM incubated for 6 to 8 hrs by fluorescence microscopy relative to untreated control
[13] = test system: T4, Gamma-crystallin C (Homo sapiens), P07315 [G129C]; test: Inhibition of gamma-crystallin C G129C mutant (unknown origin)-induced intracellular protein aggregation expressed in human HLE-B3 cells at 4 uM incubated for 6 to 8 hrs by fluorescence microscopy relative to untreated control
[14] = test system: T5, Alpha-crystallin B chain (Homo sapiens), P02511 [R120G]; test: Inhibition of alpha-crystallin B R120G mutant (unknown origin)-induced intracellular protein aggregation expressed in human HLE-B3 cells at 4 uM incubated for 6 to 8 hrs by fluorescence microscopy relative to untreated control
T5 sequence (whole entry): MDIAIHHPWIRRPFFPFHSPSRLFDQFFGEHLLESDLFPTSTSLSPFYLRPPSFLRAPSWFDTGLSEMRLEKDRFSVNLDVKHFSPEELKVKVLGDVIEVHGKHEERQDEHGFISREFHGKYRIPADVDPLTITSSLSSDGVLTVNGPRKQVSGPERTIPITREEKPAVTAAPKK
How it was run: (§1)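 Cells were transfected with mutant crystallin constructs using Lipofectamine 2000 and cultured for 16 h until the overexpressed mutants formed aggregates. Compounds were then added to the culture medium and incubated for 6~8 h. Aggregate dissolution was scored by fluorescence microscopy. For αB R120G, % inhibition at 0.4 and 4 µM was calculated against DMSO-treated cells; values are mean ± error.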

[15] = test system: T4, Gamma-crystallin C (Homo sapiens), P07315 [G129C]; test: Inhibition of gamma-crystallin C G129C mutant (unknown origin)-induced intracellular protein aggregation expressed in human HLE-B3 cells at 0.4 uM incubated for 6 to 8 hrs by fluorescence microscopy relative to untreated control
[16] = test system: T4, Gamma-crystallin C (Homo sapiens), P07315 [G129C]; test: Inhibition of gamma-crystallin C G129C mutant (unknown origin)-induced intracellular protein aggregation expressed in human HeLa cells at 0.4 uM incubated for 6 to 8 hrs by fluorescence microscopy relative to untreated control
[17] = test system: T5, Alpha-crystallin B chain (Homo sapiens), P02511 [R120G]; test: Inhibition of alpha-crystallin B R120G mutant (unknown origin)-induced intracellular protein aggregation expressed in human HLE-B3 cells at 0.4 uM incubated for 6 to 8 hrs by fluorescence microscopy relative to untreated control; how it was run: as §1
[18] = test system: T5, Alpha-crystallin B chain (Homo sapiens), P02511 [R120G]; test: Inhibition of alpha-crystallin B R120G mutant (unknown origin)-induced intracellular protein aggregation expressed in human HeLa cells at 4 uM incubated for 6 to 8 hrs by fluorescence microscopy relative to untreated control; how it was run: as §1
[19] = test system: T2, Gamma-crystallin D (Homo sapiens), P07320 [W43R]; test: Inhibition of gamma-crystallin D W43R mutant (unknown origin)-induced intracellular protein aggregation expressed in human HLE-B3 cells at 4 uM incubated for 6 to 8 hrs by fluorescence microscopy relative to untreated control
[20] = test system: T5, Alpha-crystallin B chain (Homo sapiens), P02511 [R120G]; test: Inhibition of alpha-crystallin B R120G mutant (unknown origin)-induced intracellular protein aggregation expressed in human HeLa cells at 0.4 uM incubated for 6 to 8 hrs by fluorescence microscopy relative to untreated control; how it was run: as §1

Measured: inhibition

C[C@H](CCCC(C)(C)O)[C@H]1CC[C@@]2(C)[C@@]34CC[C@H]5C(C)(C)/C(=N/O)CC[C@]5(C)[C@]3(CC[C@]12C)O4
inactive: [1] | [2] | [3] | [4] | [5] | [6] | [7] | [8] | [9] | [10] | [11] | [12] | [13] | [14] | [15] | [16] | [17] | [18] | [19] | [20]
